≈ marks a conversion by molar mass, not a printed value. Calls of active or inactive are those of the source. No cut-off for these calls is given here.
Legend:
Type in all cases: functional, cell-based
[1] = tested on: L5178Y; assay: Cytotoxicity against mouse L5178Y cells at 0.1 to 10 ug/ml by MTT assay
Summary of the method: (§1)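 MTT viability read-out on L5178Y, HeLa and PC12 cells over 0.1-10 µg/mL, with EC50 values given in µg/mL; a positive control was run alongside. Other details follow an earlier protocol.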

[2] = tested on: PC-12; assay: Cytotoxicity against rat PC12 cells at 0.1 to 10 ug/ml by MTT assay; summary of the method: as §1
[3] = tested on: HeLa; assay: Cytotoxicity against human HeLa cells at 0.1 to 10 ug/ml by MTT assay; summary of the method: as §1
[4] = tested on: L5178Y; assay: Cytotoxicity against mouse L5178Y cells by MTT assay; summary of the method: as §1
[5] = tested on: PC-12; assay: Cytotoxicity against rat PC12 cells by MTT assay; summary of the method: as §1
[6] = tested on: HeLa; assay: Cytotoxicity against human HeLa cells by MTT assay; summary of the method: as §1

| SMILES | Activity [1] | Activity [2] | Activity [3] | EC50 [4] | EC50 [5] | EC50 [6] |
| --- | --- | --- | --- | --- | --- | --- |
| CC1=CC(=O)[C@H]2C(C)(C)[C@@H](O)CC[C@]2(C)[C@@]1(O)CO | inactive | inactive | inactive | – | – | – |
| CC1=CC(=O)[C@H]2C(C)(C)[C@@H](O)CC[C@]2(C)[C@H]1CO | inactive | inactive | inactive | – | – | – |
| C/C=C/C=C/C=C/C(=O)O[C@@H]1C=C2COC(=O)[C@]2(O)[C@@]2(C)CCCC(C)(C)[C@H]12 | – | – | – | 1.9 µg/mL (≈ 4.92 µM) | > 10 µg/mL | 7.5 µg/mL (≈ 19.4 µM) |
| CC1(C)C[C@H](O)C[C@@]2(C)[C@H]1[C@H](O)C=C1COC(=O)[C@@]12O | inactive | inactive | inactive | – | – | – |
| CC(O)C(O)/C=C/C=C/C(=O)O[C@@H]1C=C2COC(=O)[C@]2(O)[C@@]2(C)CCCC(C)(C)[C@H]12 (stereo in doubt; 8) | inactive | inactive | inactive | – | – | – |
| CC1=CC(=O)[C@H]2C(C)(C)C[C@H](O)C[C@]2(C)[C@H]1CO | inactive | inactive | inactive | – | – | – |
| CC1=CC(=O)[C@H]2C(C)(C)C[C@H](O)C[C@]2(C)[C@@]1(O)CO | inactive | inactive | inactive | – | – | – |
| CC1(C)CCC[C@@]2(C)[C@H]1[C@H](OC(=O)/C=C/C=C/C(=O)O)C=C1COC(=O)[C@@]12O | – | – | – | 5.3 µg/mL (≈ 13.6 µM) | > 10 µg/mL | > 10 µg/mL |
| CC1(C)CCC[C@@]2(C)[C@H]1[C@H](OC(=O)/C=C/C=C/C=O)C=C1COC(=O)[C@@]12O [USTUSOLATE E] | – | – | – | 0.6 µg/mL (≈ 1.6 µM) | 7.2 µg/mL (≈ 19.2 µM) | 5.9 µg/mL (≈ 15.8 µM) |
| CC(O)C(O)/C=C/C=C/C(=O)O[C@@H]1C=C2COC(=O)[C@]2(O)[C@@]2(C)CCCC(C)(C)[C@H]12 (stereo in doubt; 9) | inactive | inactive | inactive | – | – | – |

— ChEMBL document CHEMBL1154305, “Drimane sesquiterpenoids from the fungus Aspergillus ustus isolated from the marine sponge Suberites domuncula” (J Nat Prod, 2009)
